≈ marks a conversion by molar mass, not a printed value.
Tests used:
NFF = test: Cytotoxicity against human NFF cells after 6 days by SRB assay; type: cell-based; settings: 144 h
In short: (§1)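 Seeded at 3000−5000 cells/well and exposed for 6 days to compounds diluted from 10 mg/mL DMSO stocks. The top final concentration was 50 μg/mL, carrying 0.5% DMSO final. Cells were ethanol-fixed and stained with sulforhodamine, with absorbance read at 540 nm against untreated controls. IC50 was interpolated from plots of percent control absorbance versus dose.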

HeLa = test: Cytotoxicity against human HeLa cells after 6 days by SRB assay; type: functional, cell-based; settings: 144 h; in short: as §1
HT-29 = test: Cytotoxicity against human HT-29 cells after 6 days by SRB assay; type: functional, cell-based; settings: HT-29, 144 h; in short: as §1
MCF7 = test: Cytotoxicity against human MCF7 cells after 6 days by SRB assay; type: functional, cell-based; settings: MCF7, 144 h; in short: as §1
MM96L = test: Cytotoxicity against human MM96L cells after 6 days by SRB assay; type: functional, cell-based; settings: 144 h; in short: as §1
K562 = test: Cytotoxicity against human K562 cells after 6 days by MTS assay; settings: K562, 144 h

Row | Structure (SMILES) | IC50 (NFF) [µg/mL] | IC50 (HeLa) [µg/mL] | IC50 (HT-29) [µg/mL] | IC50 (MCF7) [µg/mL] | IC50 (MM96L) [µg/mL] | IC50 (K562) [µg/mL]
1 | CC(C)[C@H](O)[C@H](O)C[C@@H](C)[C@H]1[C@@H](O[C@@H]2O[C@H](CO)[C@@H](O)[C@H](O)[C@H]2O)C[C@H]2[C@@H]3CC(=O)[C@H]4C[C@@H](O[C@@H]5O[C@H](CO[C@@H]6O[C@H](CO)[C@@H](O)[C@H](O)[C@H]6O)[C@@H](O)[C@H](O)[C@H]5O)CC[C@]4(C)[C@H]3CC[C@]12C | > 50 | > 50 | > 50 | > 50 | > 50 | > 50
2 | C[C@@H](CO)CC[C@H](O)[C@@H](C)[C@H]1[C@@H](O)C[C@H]2[C@@H]3CC=C4C[C@@H](O)CC[C@]4(C)[C@H]3CC[C@]12C | > 50 | > 50 | > 50 | > 50 | > 50 | > 50
3 | CC(=O)O[C@@H]1[C@H](O)[C@@H](O)[C@H](O[C@@H](C(C)C)[C@H](O)C[C@@H](C)[C@H]2[C@@H](O)C[C@H]3[C@@H]4C[C@@H](O)[C@H]5C[C@@H](O[C@@H]6O[C@H](CO[C@@H]7O[C@H](CO)[C@@H](O)[C@H](O)[C@H]7O)[C@@H](O)[C@H](O)[C@H]6O)CC[C@]5(C)[C@H]4CC[C@]23C)O[C@@H]1C [CHAMAELIROSIDE C] | > 50 | > 50 | > 50 | > 50 | > 50 | > 50
4 | CC(C)[C@@H]1OC(C)(C)O[C@@H]1C[C@@H](C)[C@H]1[C@@H](O)C[C@H]2[C@@H]3C[C@@H](O)[C@H]4C[C@@H](O)CC[C@]4(C)[C@H]3CC[C@]12C | 10 (≈ 20.3 µM) | 4.3 (≈ 8.73 µM) | 3.5 (≈ 7.1 µM) | 5 (≈ 10.1 µM) | 5 (≈ 10.1 µM) | 8.5 (≈ 17.3 µM)
5 | C[C@@H](CO)CC[C@H](O)[C@@H](C)[C@H]1[C@@H](O)C[C@H]2[C@@H]3CC=C4C[C@@H](O)CC[C@]4(C)[C@H]3[C@H](O)C[C@]12C [HELOGENIN] | > 50 | > 50 | > 50 | > 50 | > 50 | > 50
6 | CC(=O)OC[C@H](C)CC[C@@H](OC(C)=O)[C@@H](C)[C@H]1[C@@H](OC(C)=O)C[C@H]2[C@@H]3CC=C4C[C@@H](OC(C)=O)CC[C@]4(C)[C@H]3CC[C@]12C | 13 (≈ 21.6 µM) | 13 (≈ 21.6 µM) | 6.5 (≈ 10.8 µM) | 7.5 (≈ 12.4 µM) | 4.5 (≈ 7.47 µM) | 8.5 (≈ 14.1 µM)
7 | CC(C)[C@H](O)[C@H](O)C[C@@H](C)[C@H]1[C@@H](O)C[C@H]2[C@@H]3CC(=O)[C@H]4C[C@@H](O)CC[C@]4(C)[C@H]3CC[C@]12C | 17 (≈ 37.7 µM) | 15 (≈ 33.3 µM) | 13 (≈ 28.8 µM) | 15 (≈ 33.3 µM) | 4.5 (≈ 9.99 µM) | 5 (≈ 11.1 µM)
8 | CC(C)[C@H](O[C@@H]1O[C@H](C)[C@H](O)[C@H](O)[C@H]1O)[C@H](O)C[C@@H](C)[C@H]1[C@@H](O)C[C@H]2[C@@H]3C[C@@H](O)[C@H]4C[C@@H](O[C@@H]5O[C@H](CO[C@@H]6O[C@H](CO)[C@@H](O)[C@H](O)[C@H]6O)[C@@H](O)[C@H](O)[C@H]5O)CC[C@]4(C)[C@H]3CC[C@]12C [CHAMAELIROSIDE B] | > 50 | > 50 | > 50 | > 50 | > 50 | > 50
9 | CC(C)[C@H](O)[C@H](O)C[C@@H](C)[C@H]1[C@@H](O)C[C@H]2[C@@H]3C[C@@H](O)[C@H]4C[C@@H](O[C@@H]5O[C@H](CO[C@@H]6O[C@H](CO)[C@@H](O)[C@H](O)[C@H]6O)[C@@H](O)[C@H](O)[C@H]5O)CC[C@]4(C)[C@H]3CC[C@]12C [CHAMAELIROSIDE A] | > 50 | > 50 | > 50 | > 50 | > 50 | > 50
10 | CC(=O)O[C@H]1CC[C@@]2(C)C(=CC[C@H]3[C@@H]4C[C@H](OC(C)=O)[C@H]([C@H](C)C(=O)CC[C@@H](C)CO)[C@@]4(C)CC[C@@H]32)C1 | 2 (≈ 3.87 µM) | 2.8 (≈ 5.42 µM) | 0.8 (≈ 1.55 µM) | 0.8 (≈ 1.55 µM) | 1 (≈ 1.94 µM) | 1.7 (≈ 3.29 µM)
11 | CC(C)[C@H](O[C@@H]1O[C@H](C)[C@H](O)[C@H](O)[C@H]1O)[C@H](O)C[C@@H](C)[C@H]1[C@@H](O)C[C@H]2[C@@H]3CC(=O)[C@H]4C[C@@H](O[C@@H]5O[C@H](CO[C@@H]6O[C@H](CO)[C@@H](O)[C@H](O)[C@H]6O)[C@@H](O)[C@H](O)[C@H]5O)CC[C@]4(C)[C@H]3CC[C@]12C | > 50 | > 50 | > 50 | > 50 | > 50 | > 50
12 | CC(C)[C@H](O)[C@H](O)C[C@@H](C)[C@H]1[C@@H](O)C[C@H]2[C@@H]3CC(=O)[C@H]4C[C@@H](O[C@@H]5O[C@H](CO[C@@H]6O[C@H](CO)[C@@H](O)[C@H](O)[C@H]6O)[C@@H](O)[C@H](O)[C@H]5O)CC[C@]4(C)[C@H]3CC[C@]12C | > 50 | > 50 | > 50 | > 50 | > 50 | > 50
13 | C[C@H](CC[C@H](O)[C@@H](C)[C@H]1[C@@H](O)C[C@H]2[C@@H]3CC=C4C[C@@H](O[C@@H]5O[C@H](CO)[C@@H](O)[C@H](O)[C@H]5O)CC[C@]4(C)[C@H]3[C@H](O)C[C@]12C)CO[C@@H]1O[C@H](CO)[C@@H](O)[C@H](O)[C@H]1O [HELOSIDE A] | > 50 | > 50 | > 50 | > 50 | > 50 | > 50
14 | CC(C)[C@H](O)[C@H](O)C[C@@H](C)[C@H]1[C@@H](O)C[C@H]2[C@@H]3C[C@@H](O)[C@H]4C[C@@H](O)CC[C@]4(C)[C@H]3CC[C@]12C | 22 (≈ 48.6 µM) | 12 (≈ 26.5 µM) | 11 (≈ 24.3 µM) | 13 (≈ 28.7 µM) | 8.5 (≈ 18.8 µM) | 7 (≈ 15.5 µM)
15 | C[C@@H]1CC[C@@]2(OC1)O[C@H]1C[C@H]3[C@@H]4CC=C5C[C@@H](O)CC[C@]5(C)[C@H]4CC[C@]3(C)[C@H]1[C@@H]2C [DISOGENIN] | > 50 | > 50 | > 50 | > 50 | > 50 | > 50
16 | CC(=O)OC[C@H](C)CC[C@H](OC(C)=O)[C@@H](C)[C@H]1[C@@H](OC(C)=O)C[C@H]2[C@@H]3CC=C4C[C@@H](OC(C)=O)CC[C@]4(C)[C@H]3CC[C@]12C | 12 (≈ 19.9 µM) | 16 (≈ 26.5 µM) | 4.5 (≈ 7.47 µM) | 11 (≈ 18.2 µM) | 3.5 (≈ 5.81 µM) | 4.5 (≈ 7.47 µM)
17 | CC(C)[C@H](O)[C@H](O)C[C@@H](C)[C@H]1[C@@H](O[C@@H]2O[C@H](CO)[C@@H](O)[C@H](O)[C@H]2O)C[C@H]2[C@@H]3C[C@@H](O)[C@H]4C[C@@H](O[C@@H]5O[C@H](CO[C@@H]6O[C@H](CO)[C@@H](O)[C@H](O)[C@H]6O)[C@@H](O)[C@H](O)[C@H]5O)CC[C@]4(C)[C@H]3CC[C@]12C [CHAMAELIROSIDE E] | > 50 | > 50 | > 50 | > 50 | > 50 | > 50
18 | C[C@@H](CO)CC[C@@H](O)[C@@H](C)[C@H]1[C@@H](O)C[C@H]2[C@@H]3CC=C4C[C@@H](O)CC[C@]4(C)[C@H]3CC[C@]12C | > 50 | > 50 | > 50 | > 50 | > 50 | > 50
